Results on 3 molecules are retold here after paper PMC4651627 (The Journal of organic chemistry, 2015).

Structures are written as SMILES.

Assay [1] deals with MDA-MB-231 breast cancer cells. In words: DNA fragmentation analysis. In kind it is cell-based, human.
For assay [2], the system named is U937 cells. In words: Cell apoptosis analysis by flow cytometry. In kind it is cell-based, human. Conditions: 90 nM, 48 h, control cells 13.2%. A general note: Flow cytometry measures light scatter and fluorescence of single cells or particles in a stream.
Assay [3] deals with small panel of cell lines (five human tumor cell lines, MCF-10A, NIH/3T3). In words: MTT cytotoxicity assay, summary over the panel of cell lines. In kind it is cell-based. (In general: Tetrazolium assays rely on reduction of a dye to a coloured formazan, in cell work by metabolically active cells.)
Another assay concerns MDA-MB-231. In kind it is cell-based, human.
Assay [4] relates to U937 cells. The experiment in a line: Cell cycle analysis by flow cytometry. In kind it is cell-based, human. The note with it: 90 nM, 48 h. In a few lines:
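Exponentially growing U937 cells in RPMI-1640 with 10% FBS received test compound in DMSO (final 90 nM) or an equal amount of DMSO. After 48 h at 37 °C in CO2, cells were PBS-washed, fixed overnight in 70% ice-cold ethanol at 4 °C, and RNase-treated (100 µg/ml, 37 °C, 30 min).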

A further assay has as its system NCI 60-cell line screen. Conditions: cited from earlier work.

In general, IC90 refers to the concentration needed for an effect of 90%. A higher IC90 goes with a need for much substance.

With `CN[C@@H]1C[C@H]2O[C@@](C)([C@@H]1OC)n1c3ccccc3c3c4c(c5c6ccccc6n2c5c31)C(=O)NC4` [staurosporine, reference compound], the “DNA fragmentation (positive control)” value in assay [1] (750 nM staurosporine (Figure 5), MDA-MB-231) is “smaller DNA fragments”.

On to `C/C=C(\C)C(=O)O[C@@H]1[C@@H](O)[C@@H]2O[C@H]3[C@H](O[C@@H](CCCCC)CCCCCCC(=O)CCC(=O)OC[C@@H](O2)[C@H]1OC(=O)/C=C/c1ccccc1)O[C@H](C)[C@H](OC(C)=O)[C@@H]3O` [Ipomoeassin F], for which, in the assay with U937 cells [2], the “percentage of apoptotic cells” value is reported as 33.6%. The “difference in toxicity between two cancer cell lines (U937 and MCF7)” value in assay [3] (U937 vs MCF7) is ~ 8 fold. The “selectivity between tumor and non-tumor cell lines” value in assay [3] (tumor lines vs MCF-10A and NIH/3T3) is “no selectivity between tumor and non-tumor cell lines was observed”. Further, the 90% effect level with MDA-MB-231 (IC90) was put at 100 nM. Also, the DNA fragmentation result in assay [1] (100 nM ipomoeassin F (IC90), MDA-MB-231, 72 h) is listed as “smaller DNA fragments”. Moreover, in the assay on U937 cells [4], the G1 arrest is ~ 25% and the “reduction of cell population in the G2/M phase” value was ~ 21%.

For `C/C=C(\C)C(=O)O[C@@H]1[C@@H](O)[C@@H]2O[C@H]3[C@H](O[C@@H](CCC)CCCCCCC(=O)CCC(=O)OC[C@@H](O2)[C@H]1OC(=O)/C=C/c1ccccc1)O[C@H](C)[C@H](OC(C)=O)[C@@H]3O` [Ipomoeassin A], the “growth inhibition of different cancer cells” value in the assay on NCI 60-cell line screen is “strong and selective growth inhibition”.
